Reference: ChEMBL document CHEMBL1137720, “New acyclic nucleosides analogues as potential analgesic, anti-inflammatory, anti-oxidant and anti-microbial derived from pyrimido[4,5-b]quinolines” (2009)

Experiments:
[1] = system: Escherichia coli; assay: Antibacterial activity against Escherichia coli ATCC 23566 at 100 ug/disk after 24 to 48 hrs by agar disk diffusion method; format: functional; details: read-out: DIZ
How it was run: (§1)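 Agar disc diffusion used sterile 5 mm filter-paper discs loaded with 100 µg per disc, with DMSO as solvent. Plates were incubated 24–28 h at 37 °C and inhibition zone diameters measured: 6–10 mm slight, 11–15 mm moderate, >15 mm high. For MIC, discs carried varying amounts, and MIC was the lowest amount giving no visible growth.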

[2] = species on record: Mus musculus; assay: Analgesic activity in Swiss mouse assessed as reaction time after 90 mins by hot plate test; format: functional
How it was run: (§2)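 Swiss mice of both sexes, 25–30 g, were housed at 22 ± 1 °C on a 12 h light/dark cycle with free access to diet and water. Hot-plate testing followed Turner's method.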

[3] = system: Aspergillus fumigatus; assay: Antimicrobial activity against Aspergillus fumigatus ATCC 96918 at 100 ug/disk after 5 days by agar disk diffusion method; format: functional; details: ATCC 96918, 120 h, read-out: DIZ
[4] = species on record: Mus musculus; assay: Analgesic activity in Swiss mouse assessed as reaction time after 30 mins by hot plate test; format: functional; how it was run: as §2
[5] = system: Pseudomonas aeruginosa; assay: Antibacterial activity against Pseudomonas aeruginosa ATCC 10145 at 100 ug/disk after 24 to 48 hrs by agar disk diffusion method; format: functional; details: read-out: DIZ; how it was run: as §1
[6] = system: Rattus norvegicus; assay: Antiinflammatory activity in Sprague-Dawley rat assessed as inhibition of carrageenan-induced paw edema after 1 hr; format: functional
How it was run: (§3)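 Adult female Sprague-Dawley rats, 150–180 g, were used (n = 6 per group). Paw volume increase after carrageenan was read at 1, 2, 3 and 4 h. % edema inhibition was calculated against untreated controls. The reference drug was given orally at 10 mg/kg as an aqueous suspension.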

[7] = system: Rattus norvegicus; assay: Antiinflammatory activity in Sprague-Dawley rat assessed as inhibition of carrageenan-induced paw edema after 4 hrs; format: functional; how it was run: as §3
[8] = system: Rattus norvegicus; assay: Antiinflammatory activity in Sprague-Dawley rat assessed as inhibition of carrageenan-induced paw edema after 2 hrs; format: functional; how it was run: as §3
[9] = system: Candida albicans; assay: Antimicrobial activity against Candida albicans ATCC 14053 at 100 ug/disk after 5 days by agar disk diffusion method; format: functional; details: ATCC 14053, 120 h, read-out: DIZ
[10] = Antioxidant activity assessed as inhibition of ABTS-oxidation in 0.1 M phosphate buffer at pH 7; format: functional
How it was run: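 ABTS (60 µM, 2 mL) was mixed with MnO2 (25 mg/mL) in 0.1 M phosphate buffer pH 7, then shaken, centrifuged and filtered. Radical solution A734 was set to about 0.5. MeOH/buffer served as negative control.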

[11] = system: Staphylococcus aureus; assay: Antibacterial activity against Staphylococcus aureus ATCC 25923 at 100 ug/disk after 24 to 48 hrs by agar disk diffusion method; format: functional; details: read-out: DIZ; how it was run: as §1
[12] = system: Rattus norvegicus; assay: Antiinflammatory activity in Sprague-Dawley rat assessed as inhibition of carrageenan-induced paw edema after 3 hrs; format: functional; how it was run: as §3
[13] = species on record: Mus musculus; assay: Analgesic activity in Swiss mouse assessed as reaction time after 60 mins by hot plate test; format: functional; how it was run: as §2
[14] = Antioxidant activity in Sprague-Dawley rat erythrocytes assessed as ABTS-induced hemolysis after 1 hr; format: functional, Erythrocyte; design: concentration or dose not given beside the values
[15] = system: Nucleic Acid; assay: Inhibition of bleomycin-induced DNA damage assessed as absorbance at 532 nm after 1 hr at 37 degC; format: nucleic-acid assay
How it was run: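 The 0.5 mL reaction contained calf thymus DNA (0.5 mg/mL), bleomycin sulfate (0.05 mg/mL), MgCl2 (5 mM), FeCl3 (50 µM) and compound at varying concentrations. After 1 h at 37 °C, the reaction was stopped with EDTA. TBA (1%) and HCl (25%) were added, followed by 10 min at 80 °C. After centrifugation, DNA damage was read as A532.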

[16] = system: Rattus norvegicus; assay: Antiinflammatory activity in Sprague-Dawley rat assessed as inhibition of carrageenan-induced paw edema at 10 mg/kg, po after 1 hr; format: functional; how it was run: as §3
[17] = species on record: Rattus norvegicus; assay: animal or person; details: Sprague-Dawley, po, 2 h, read-out: INH
[18] = system: Rattus norvegicus; assay: Antiinflammatory activity in Sprague-Dawley rat assessed as inhibition of carrageenan-induced paw edema at 10 mg/kg, po after 3 hrs; format: functional; how it was run: as §3
[19] = system: Rattus norvegicus; assay: Antiinflammatory activity in Sprague-Dawley rat assessed as inhibition of carrageenan-induced paw edema at 10 mg/kg, po after 4 hrs; format: functional; how it was run: as §3

SMILES	zone of inhibition at 100 µg/disc [1] [mm]	Activity [2] [s]	zone of inhibition at 100 µg/disc [3] [mm]	Activity [4] [s]	zone of inhibition at 100 µg/disc [5] [mm]	inhibition (INH) [6] [%]	inhibition (INH) [7] [%]	inhibition (INH) [8] [%]	zone of inhibition at 100 µg/disc [9] [mm]	inhibition [10] [%]	zone of inhibition at 100 µg/disc [11] [mm]	inhibition (INH) [12] [%]	Activity [13] [s]	Activity [14] [%]	deltaA [15]	inhibition in vivo at 10 mg/kg [16] [%]	inhibition in vivo at 10 mg/kg [17] [%]	inhibition in vivo at 10 mg/kg [18] [%]	inhibition in vivo at 10 mg/kg [19] [%]
O=c1[nH]c(=S)[nH]c2nc3c(c(-c4ccccc4)c12)CCC/C3=C\c1ccccc1	17	2.583	13	2.7	15	31.25	25	24	11	44.4	14	27.54	2.65	35.75	–	–	–	–	–
O=c1c2c(-c3ccc(Cl)cc3)c3c(nc2nc2[nH]nc([C@@H](O)[C@H](O)[C@H](O)CO)n12)/C(=C/c1ccc(Cl)cc1)CCC3	20	8.433	16	3.6	19	40.62	46.67	52	12	66.7	20	45.31	5.933	3.51	0.05	–	–	–	–
CC(=O)OC[C@@H](OC(C)=O)[C@@H](OC(C)=O)[C@@H](/C=N/Nc1nc2nc3c(c(-c4ccc(Cl)cc4)c2c(=O)n1OC(C)=O)CCC/C3=C\c1ccc(Cl)cc1)OC(C)=O	14	4.583	8	3.667	15	18.75	22.22	28	10	35.2	13	28.98	3.483	30.75	–	–	–	–	–
CC(=O)Oc1ccccc1C(=O)O [ASPIRIN]	–	8.65	–	5.1	–	–	–	–	–	–	–	–	7.683	–	–	–	–	–	–
O=c1c2c(-c3ccc(Cl)cc3)c3c(nc2nc2[nH]nc([C@H](O)[C@H](O)[C@H](O)CO)n12)/C(=C/c1ccc(Cl)cc1)CCC3	18	6.667	13	3.55	18	46.88	39.81	40.58	13	68.8	22	39.06	5.35	3.42	0.045	–	–	–	–
CC(=O)OC[C@@H](OC(C)=O)[C@H](OC(C)=O)[C@H](OC(C)=O)[C@@H](OC(C)=O)c1n[nH]c2nc3nc4c(c(-c5ccc(Cl)cc5)c3c(=O)n12)CCC/C4=C\c1ccc(Cl)cc1	14	2.483	11	2.65	10	21.88	17.19	14	11	42.6	10	18.48	2.667	8.33	–	–	–	–	–
NNc1nc2nc3c(c(-c4ccc(Cl)cc4)c2c(=O)[nH]1)CCC/C3=C\c1ccc(Cl)cc1	22	6.617	11	3.7	20	34.38	35.19	34	13	59.3	18	37.68	4.067	5.45	–	–	–	–	–
O=C(O)c1cn(C2CC2)c2cc(N3CCNCC3)c(F)cc2c1=O [CIPROFLOXACIN]	–	–	–	–	24	–	–	–	–	–	24	–	–	–	–	–	–	–	–
O=c1c2c(-c3ccc(Cl)cc3)c3c(nc2nc2[nH]nc([C@H](O)[C@@H](O)[C@@H](O)[C@H](O)CO)n12)/C(=C/c1ccc(Cl)cc1)CCC3	20	6.767	7	3.767	19	50	50	56	11	83.7	20	49.27	5.45	4.01	0.029	–	–	–	–
CC(=O)OC[C@@H](OC(C)=O)[C@@H](OC(C)=O)[C@@H](OC(C)=O)[C@@H](OC(C)=O)c1n[nH]c2nc3nc4c(c(-c5ccc(Cl)cc5)c3c(=O)n12)CCC/C4=C\c1ccc(Cl)cc1	14	2.633	12	2.483	12	18.75	19.57	14.8	11	40.7	13	13.28	2.667	8.18	–	–	–	–	–
CC(=O)N1CCN(c2ccc(OCC3COC(Cn4ccnc4)(c4ccc(Cl)cc4Cl)O3)cc2)CC1 (configuration not stated) [KETOCONAZOLE]	–	–	19	–	–	–	–	–	21	–	–	–	–	–	–	–	–	–	–
CC(=O)OC[C@@H](OC(C)=O)[C@@H](OC(C)=O)[C@H](/C=N/Nc1nc2nc3c(c(-c4ccc(Cl)cc4)c2c(=O)n1OC(C)=O)CCC/C3=C\c1ccc(Cl)cc1)OC(C)=O	14	4.033	11	3.5	13	15.62	26.56	20.37	7	40.7	11	26.09	3.483	6.06	–	–	–	–	–
O=c1c2c(-c3ccc(Cl)cc3)c3c(nc2nc2[nH]nc([C@H](O)[C@H](O)[C@H](O)[C@H](O)CO)n12)/C(=C/c1ccc(Cl)cc1)CCC3	24	9.567	16	4.65	22	62.5	40.62	44	12	81.5	19	42.03	7.4	4.23	0.026	–	–	–	–
COc1ccc2c(c1)c(CC(=O)O)c(C)n2C(=O)c1ccc(Cl)cc1 [INDOMETHACIN]	–	–	–	–	–	–	–	–	–	–	–	–	–	–	–	50	58	65.2	57.8
O=C1O[C@H]([C@@H](O)CO)C(O)=C1O [ASCORBIC ACID]	–	–	–	–	–	–	–	–	–	–	–	–	–	3.93	0.026	–	–	–	–
